CHOP UPR activ: apoptotic UPR (CHOP) activation. activation, % at 10 µM. 330,000 compounds, 0.34% hits. CHO-CHOP luciferase reporter, luminescence; percent of tunicamycin response over DMSO baseline;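 active = at 10 µM dose, activation of 40% or more, normalized to positive control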;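 also: 100% = tunicamycin at 10 µg/mL and 0% = DMSO alone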
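System: CHO-CHOP luciferase reporter cell line | Buffer or medium: F12 medium containing 10% fetal bovine serum | Doses: One dose, 10 µM in 0.5% DMSO | Times: 6 h compound exposure at 37 °C after overnight seeding | Signal: Luciferase luminescence | Read-out: % activation vs tunicamycin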
Cardio protect: modulators protecting cardiomyocytes from myocardial damage | H9c2 cardiomyocytes, H2O2 injury protection, ATPLite, 2 h | protection from H2O2 cell death, % at 20 µM | 360,000 compounds, 0.63% hits | AID 588492;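 active = compounds giving at least 50% protection of heart cells from peroxide-induced death in the single-dose screen, raw or plate-pattern-corrected value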;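 also: 0% = DMSO wells with peroxide and 100% = DMSO wells without peroxide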
iPSC survival up: enhancers of human iPSC single-cell survival; hiPSC single-cell survival, ATPlite luminescence; 100% = ROCK inhibitor wells, 0% = DMSO; survival enhancement, % at 20 µM; 360,000 compounds, 0.044% hits; AID 602274; in the data active = survival enhancement above about 18%;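 also: cells exposed to compounds for 16 hours before the ATP read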
CHOP inh: inhibitors of CHOP induction in ER stress response | CHO-K1 CHOP-promoter luciferase, tunicamycin-induced, 15-18 h | inhibition, % at 10 µM | 220,000 compounds, 3.8% hits | AID 2732;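 active = compounds that reduced the stress-induced luciferase reporter signal by more than about 70% of percent inhibition, limit read from the data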;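 also: 0% = tunicamycin plus vehicle and 100% = wells without tunicamycin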
UPR XBP1 act: adaptive UPR (XBP1) activation. CHO-XBP1 luciferase reporter, IRE1-XBP1 UPR activation, luminescence; percent of tunicamycin response, DMSO as zero. activation, % at 20 µM. 330,000 compounds, 0.33% hits;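 active = versus positive control, 20 µM dose yields 30% or more activation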;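 also: 100% = tunicamycin at 10 µg/mL and 0% = DMSO only wells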
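Assay system: IRE1-XBP1 luciferase reporter CHO line. Input: 1000 cells/well. Buffer or medium: F12 with 10% serum. Doses: 20 µM, 1% DMSO. Times: overnight seeding at 37 °C, 6 h compound treatment at 37 °C. Technique: Steady-Glo luciferase glow luminescence, 10 min after reagent addition.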
Active calls of the source: *; ! = not confirmed by another sample. Only a selection was taken, and hits are over-represented in it overall.

For C[C@@H]1Cn2cnc(C(=O)N[C@@H](C)c3ccccc3)c2C(=O)N1 the results were Cardio protect 4.8 and iPSC survival up 1.8.
Cc1c(/C=N/NC(=O)c2ccc(O)cc2)c2ccccn2c1C(=O)c1ccc(F)cc1 was read as CHOP UPR activ -1.6, Cardio protect 54.2*, iPSC survival up -0.5, CHOP inh 22.6 and UPR XBP1 act -0.9.
For COc1ccc(S(=O)(=O)N2CCCCC2c2cc(C(=O)Nc3ccc(F)c(Cl)c3)no2)cc1 (stereo not given) the results were Cardio protect -4.8 and iPSC survival up -2.0.
Screening COc1cc(/C=C(\C#N)C(=O)Nc2ccccc2)ccc1OCCN1CCOCC1 returned CHOP UPR activ 1.4, Cardio protect 53.5*, iPSC survival up -0.5 and UPR XBP1 act -4.6.
For O=C(N/N=C/c1cc(Cl)cc([N+](=O)[O-])c1O)c1ccccc1NS(=O)(=O)c1cccs1 the results were CHOP UPR activ -0.7, Cardio protect 49.9*, iPSC survival up -0.2, CHOP inh 1.8 and UPR XBP1 act -3.0.
Screening CCn1c2ccccc2c2nc3cc(OC)c(OC)cc3nc21 returned CHOP UPR activ 3.7, Cardio protect 50.9*, iPSC survival up -2.7, CHOP inh -18.5 and UPR XBP1 act 10.9.
O=C(Oc1ccc(N(Cc2cccs2)C2=NS(=O)(=O)c3ccccc32)cc1)c1ccccc1Cl was read as CHOP UPR activ -1.8, Cardio protect 75.1*, iPSC survival up -2.7, CHOP inh 52.8 and UPR XBP1 act -1.2.
O=[N+]([O-])c1ccc(-c2ccc(/C=N/c3c(-c4ccco4)nc4ccccn34)o2)c(Cl)c1 was read as CHOP inh 79.0*.
`CCN(C[C@H]1N[C@@](Cc2ccccc2)(C(=O)OC)[C@H]2C(=O)N(C)C(=O)[C@@H]12)C(=O)COc1ccccc1` gave CHOP UPR activ -1.3, Cardio protect 13.5, iPSC survival up 1.8 and UPR XBP1 act 1.3.
For CCc1ccc(NC(=O)Cn2cnc3c(=O)n(C)c(=O)n(C)c32)cc1 the results were CHOP UPR activ 1.1, Cardio protect -3.4, iPSC survival up 0.9, CHOP inh 1.2 and UPR XBP1 act 0.5.
Screening CC(NC(=O)c1cc2c(=O)n(C)c3ccccc3c2n1C)c1ccc2c(c1)OCCO2 (stereo not given) returned CHOP UPR activ -0.5, Cardio protect 72.0*, iPSC survival up 4.5 and UPR XBP1 act -0.4.
`Cc1nc2cc(-c3ccccc3)nn2c(C)c1CCC(=O)N1CCN(c2ccccn2)CC1` gave CHOP inh 70.8*.
COc1ccc([C@H]2CN(c3ccc(OC)cc3)C(=O)[C@@H]2CC(=O)Nc2ccc(Br)cc2)cc1 was read as Cardio protect -16.2 and iPSC survival up -0.7.
For COc1ccc(NC(=O)c2cc(C3CCCCN3C(=O)OCc3ccccc3)on2)c(C)c1 (stereo not given) the results were Cardio protect 3.4 and iPSC survival up 2.3.
Cc1cccc(/C=C2/SC(=O)N(Cc3ccccc3)C2=O)n1 was read as CHOP UPR activ 4.0, Cardio protect -9.8, iPSC survival up -1.4, CHOP inh 92.9* and UPR XBP1 act -0.2.
`Cc1cc(C)n(-c2nc(NCCO)c3c4c(sc3n2)CCCC4)n1` gave CHOP UPR activ 2.6, Cardio protect 12.5, iPSC survival up -0.5, CHOP inh -64.7 and UPR XBP1 act 2.5.
CCOC(=O)C1=C(C)NC(=S)NC1c1ccc(OC(=O)c2ccco2)cc1 (stereo not given) was read as CHOP UPR activ 3.4, Cardio protect 5.3, iPSC survival up 2.2, CHOP inh -5.9 and UPR XBP1 act 0.0.
`CC(C)NC(=O)N(C)C[C@H]1Oc2ccc(NC(=O)NC3CCCCC3)cc2C(=O)N([C@H](C)CO)C[C@@H]1C` gave CHOP UPR activ -1.7, Cardio protect 5.7, iPSC survival up -0.7 and UPR XBP1 act -0.6.
Screening COc1cc(NC(=O)c2csc(-c3ccncc3)n2)cc(C(=O)Nc2cccc(C(F)(F)F)c2)c1 returned CHOP UPR activ 4.8, Cardio protect 59.4*, iPSC survival up -0.9, CHOP inh 43.9 and UPR XBP1 act 0.3.
CCN1CCc2c(sc(NC(=O)c3ccc(S(=O)(=O)N(C)c4ccccc4)cc3)c2C(=O)NC)C1 was read as CHOP UPR activ 5.5, Cardio protect 56.9*, iPSC survival up -0.1 and UPR XBP1 act 0.0.
`CC(C)C[C@H]1CNC(=O)C(=O)N1CC1CCN(CC2CCC(C(C)(C)C)CC2)CC1` (stereo not given in full) gave Cardio protect 16.7 and iPSC survival up -0.8.
Screening c1cnc2c(c1)ccc1cccnc12 returned CHOP UPR activ 0.3, Cardio protect 59.5*, iPSC survival up -2.8, CHOP inh 73.5*! and UPR XBP1 act 0.8.
C/C(=N\NC(=O)CC1N=C(Cc2ccccc2)NNC1=O)c1ccccc1 (stereo not given) was read as CHOP UPR activ 0.1, Cardio protect 3.3, iPSC survival up -3.0, CHOP inh 36.0 and UPR XBP1 act 0.9.
For Cc1cccnc1NCc1ccc(O)c2ncccc12 the results were CHOP UPR activ 22.1, Cardio protect 33.3, iPSC survival up -2.3, CHOP inh -44.5 and UPR XBP1 act 12.7.
For c1ccc(-c2ccc(-c3nc(-c4ccccn4)no3)cc2)cc1 the results were CHOP UPR activ -9.3, Cardio protect -27.2, iPSC survival up -5.6, CHOP inh 105.2* and UPR XBP1 act -9.4.
Cc1sc(NC(=O)c2ccco2)c(C(c2ccc(F)cc2)N2CCN(C)CC2)c1C (stereo not given) was read as CHOP UPR activ 1.1, Cardio protect 18.8, iPSC survival up -0.4, CHOP inh 39.0 and UPR XBP1 act 0.6.
For CC1(C)CC(=O)C(C(c2ccc3c(c2)OCO3)C2C(=O)CC(C)(C)CC2=O)C(=O)C1 the results were Cardio protect 16.3 and iPSC survival up -0.8.
CCCCN(C(=O)c1ccc(S(=O)(=O)N(C)C)cc1)c1nc2ccccc2s1 was read as CHOP UPR activ 2.2, Cardio protect -16.2, iPSC survival up 1.4, CHOP inh 70.7* and UPR XBP1 act -2.8.
`COc1cc2c(C(=O)NCc3ccccn3)cn(CC(C)C)c(=O)c2cc1OC` gave CHOP UPR activ -0.6, Cardio protect 53.8*, iPSC survival up 0.4, CHOP inh -16.7 and UPR XBP1 act -0.6.
For CCCn1c(=O)c(C(=O)NNS(=O)(=O)c2ccc(C)cc2)c(O)c2ccccc21 the results were CHOP UPR activ 0.0, Cardio protect -1.8, iPSC survival up -1.4, CHOP inh 90.3* and UPR XBP1 act -0.6.
`COc1ccc(CCNC(=O)C2CCN(Cc3nc(-c4ccccc4C)oc3C)CC2)cc1OC` gave CHOP UPR activ -2.3, Cardio protect -4.8, iPSC survival up -1.5, CHOP inh 54.7 and UPR XBP1 act -0.3.
`COc1cc2c(cc1NC(=O)COC(=O)c1ccc(C(C)(C)C)cc1)oc1ccccc12` gave CHOP UPR activ 1.4, Cardio protect 6.1, iPSC survival up 7.8, CHOP inh 78.2* and UPR XBP1 act 20.4.
